In data set [1] the target is T1, Diacylglycerol lipase-alpha (Mus musculus) (UniProt Q6WQJ1).
T1 sequence (whole entry): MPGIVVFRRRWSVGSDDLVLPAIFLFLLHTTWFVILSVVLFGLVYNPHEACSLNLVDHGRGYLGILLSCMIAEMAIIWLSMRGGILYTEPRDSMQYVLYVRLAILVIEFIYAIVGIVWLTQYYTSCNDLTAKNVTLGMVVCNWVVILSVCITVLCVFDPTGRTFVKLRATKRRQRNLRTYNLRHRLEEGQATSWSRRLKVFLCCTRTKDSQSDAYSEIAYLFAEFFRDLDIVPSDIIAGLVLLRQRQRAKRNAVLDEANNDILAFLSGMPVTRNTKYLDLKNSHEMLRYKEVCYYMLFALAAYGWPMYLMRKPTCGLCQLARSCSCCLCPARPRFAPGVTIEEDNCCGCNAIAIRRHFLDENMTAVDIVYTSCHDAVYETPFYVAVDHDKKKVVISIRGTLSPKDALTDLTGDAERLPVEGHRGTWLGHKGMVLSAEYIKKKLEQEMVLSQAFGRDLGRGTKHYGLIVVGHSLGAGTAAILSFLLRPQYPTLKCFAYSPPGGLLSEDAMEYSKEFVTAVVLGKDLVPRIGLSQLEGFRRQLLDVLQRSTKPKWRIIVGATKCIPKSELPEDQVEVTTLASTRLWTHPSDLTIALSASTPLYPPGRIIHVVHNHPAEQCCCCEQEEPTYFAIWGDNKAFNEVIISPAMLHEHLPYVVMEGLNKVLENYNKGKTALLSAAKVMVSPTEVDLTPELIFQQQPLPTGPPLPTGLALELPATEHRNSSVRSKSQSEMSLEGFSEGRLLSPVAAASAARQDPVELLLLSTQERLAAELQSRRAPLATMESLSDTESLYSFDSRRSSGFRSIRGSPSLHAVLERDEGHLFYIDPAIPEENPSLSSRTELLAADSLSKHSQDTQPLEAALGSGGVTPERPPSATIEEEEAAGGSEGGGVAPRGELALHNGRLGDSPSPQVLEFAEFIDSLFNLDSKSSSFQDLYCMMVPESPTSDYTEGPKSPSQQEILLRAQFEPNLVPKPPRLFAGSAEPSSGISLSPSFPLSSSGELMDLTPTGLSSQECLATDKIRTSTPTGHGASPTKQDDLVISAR
Description: Inhibition of mouse DAGL-alpha expressed in HEK293T cell membranes assessed as inactivation constant pre-incubated for 20 mins before PNP-butyrate substrate addition and measured after 30 mins by surrogate substrate assay. It counts as cell-based.

The target in data set [2] is T2, Diacylglycerol lipase-alpha (Mus musculus, UniProt Q6WQJ1).
T2 sequence (Q6WQJ1 whole entry): T1 sequence (whole entry)
As to the kind of experiment: Inhibition of mouse DAGL-alpha expressed in HEK293T cell membranes assessed as inhibition constant without pre-incubation, measured continuously from t=0 with 600 uM PNP-butyrate by surrogate substrate assay.

Data set [3] deals with T2, Diacylglycerol lipase-alpha. As to the kind of experiment: Inhibition of mouse DAGL-alpha expressed in HEK293T cell membranes pre-incubated for 20 mins before PNP-butyrate substrate addition and measured after 30 mins by surrogate substrate assay. Format: cell-based. An outline of the steps:
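mDAGL-α membrane fraction from transiently transfected HEK293T cells, at 0.05 μg/μL final, in 50 mM Hepes pH 7.2. Inhibitor in DMSO was preincubated 20 min, then PNP-butyrate was added (0.3 mM final; 5% DMSO final). After 30 min at 20 °C, OD was read at 420 nm. Background from 10 μM THL was subtracted and values normalized to DMSO control. Plates were kept if Z′ > 0.6. N = 2, n = 2.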

The nature of data set [4]: Dissociation constant, pKa of the compound. It counts as physicochemical.
Data set [5] addresses T1, Diacylglycerol lipase-alpha (Mus musculus). As to the kind of experiment: Inhibition of mouse DAGL-alpha expressed in HEK293T cell membranes assessed as inactivation constant measured continuously from t=0 without pre-incubation by kinetic PNP-butyrate substrate assay.

Broadly, the Ki is the equilibrium dissociation constant of an inhibitor or competing ligand from its target. As usually defined, the pKa is the pH at which an ionisable group is half protonated. Lower therefore signals a group that gives up its proton readily.

Consider `O=C(N1CCCCC1Cc1ccccc1)n1cc(-c2ccc(-c3ccccc3)cc2)nn1` (stereo unspecified), for which, in data set [1], the Kinact is 0.08 min⁻¹. The Ki in data set [2] came to 0.35 nM. Further, the IC50 in data set [3] (read-out: pIC50 (converted)) was less than 1 nM.

Regarding `O=C(N1CCCC[C@@H]1Cc1ccccc1)n1cc(C(O)(c2ccc(F)cc2)c2ccc(F)cc2)nn1`, the Kinact in data set [1] was determined as 0.32 min⁻¹. Further, the Ki in data set [2] stood at 339 nM. Moreover, the IC50 in data set [3] (read-out: pIC50 (converted)) was 3.8 nM. The same compound gave a pKa in data set [4] of 9.3.

As for `O=C(N1CCCC[C@@H]1Cc1ccccc1)n1cnc(C(O)(c2ccc(F)cc2)c2ccc(F)cc2)n1`, the Kinact in data set [1] came out at 0.075 min⁻¹. In addition, in data set [2], the inhibition constant (Ki) came out at 13800 nM. Moreover, in data set [3] (read-out: IC50), the IC50 was 3400 nM. In addition, in data set [4], the pKa turned out to be 10.

For the compound `Cc1ccc(-c2cnc3nc(C(=O)CCCCCc4ccccc4)oc3c2)cc1`, the Ki in data set [2] amounted to 0.23 nM. Moreover, the IC50 in data set [3] (read-out: pIC50 (converted)) is 2.51 nM.

As to `C#CCO[C@@H]1CC[C@H](Cc2ccccc2)N(C(=O)n2ncc(C(O)(c3ccc(F)cc3)c3ccc(F)cc3)n2)C1`, the Kinact in data set [5] was 0.058 min⁻¹. For the same compound, the Ki in data set [2] was 0.27 nM. Also, the IC50 in data set [3] (read-out: pIC50 (converted)) was less than 1 nM.

As to `O=C(N1CCCC[C@@H]1Cc1ccccc1)n1cnc(C(O)(c2ccc(F)cc2)c2ccc(F)cc2)c1`, in data set [3] (read-out: pIC50 (converted)), the IC50 is greater than 31600 nM. Besides, in data set [4], the pKa was found to be 14.4.

With `O=C(N1CCCC[C@@H]1Cc1ccccc1)n1ncc(C(O)(c2ccc(F)cc2)c2ccc(F)cc2)n1`, the Kinact in data set [1] was 0.22 min⁻¹. In addition, the Ki in data set [2] came out at 10.4 nM. In addition, the IC50 in data set [3] (read-out: pIC50 (converted)) is 3.02 nM. Further, the pKa in data set [4] is 9.3.

In the case of `O=C(N1CCCC[C@@H]1Cc1ccccc1)n1ccc(C(O)(c2ccc(F)cc2)c2ccc(F)cc2)n1`, the Kinact in data set [1] was 0.08 min⁻¹. In addition, in data set [2], the Ki was determined as 10800 nM. In addition, the IC50 in data set [3] (read-out: IC50) came out at 210 nM. In data set [4], the pKa was 14.2.

For the origin of these results see ChEMBL document CHEMBL4373725, “Structure Kinetics Relationships and Molecular Dynamics Show Crucial Role for Heterocycle Leaving Group in Irreversible Diacylglycerol Lipase Inhibitors” (J Med Chem, 2019).
